Reference: ChEMBL document CHEMBL5038617, “1,2,4-Triazole-3-thione compounds with a 4-ethyl alkyl/aryl sulfide substituent are broad-spectrum metallo-β-lactamase inhibitors with re-sensitization activity” (Eur J Med Chem, 2021)

Assays:
[1] = Inhibition of bacterial Metallo-beta-lactamase IMP-1 (unknown origin) assessed as substrate hydrolysis using meropenem as substrate by UV-visible spectrometry analysis; set-up: species or system Bacteria
Outline: (§1)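 Purified MBL enzyme at 1–70 nM final, in 50 mM HEPES pH 7.5 at 30 °C with 0.5% DMSO. Reporter substrate 150 µM imipenem or meropenem; hydrolysis read at 300 nm. […] Ki measured when inhibition exceeded 75%, by competitive-model v0/vi vs [I] slope or Dixon plot. Some runs used 10 min enzyme–inhibitor preincubation. Triplicate.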

Klebsiella pneumoniae [2] = assay: Synergistic antibacterial activity against Klebsiella pneumonia 7023 clinical isolate strain producing Metallo-beta-lactamase VIM-1 assessed as meropenem MIC in presence of meropenem incubated for 24 hrs by broth microdilution method; assay type: functional
Outline: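 CLSI broth microdilution in Mueller-Hinton broth with 5 × 10^4 CFU/well. Meropenem two-fold serial dilutions tested with and without inhibitor fixed at 32 µg/mL, inhibitor added before antibiotic. DMSO ≤1%. […] Growth controls included. Triplicate.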

[3] = Inhibition of bacterial Metallo-beta-lactamase VIM-4 (unknown origin) assessed as substrate hydrolysis using meropenem as substrate by UV-visible spectrometry analysis; set-up: species or system Bacteria; outline: as §1
Klebsiella pneumoniae [4] = assay: Synergistic antibacterial activity against Klebsiella pneumonia VA 416/02 clinical isolate strain producing Metallo-beta-lactamase VIM-4 assessed as meropenem MIC in presence of meropenem incubated for 24 hrs by broth microdilution method; conditions: VA 416/02, 24 h
[5] = Inhibition of bacterial Metallo-beta-lactamase VIM-1 (unknown origin) assessed as substrate hydrolysis using meropenem as substrate by UV-visible spectrometry analysis; set-up: species or system Bacteria; outline: as §1
[6] = Inhibition of bacterial Metallo-beta-lactamase VIM-2 (unknown origin) assessed as substrate hydrolysis using meropenem as substrate by UV-visible spectrometry analysis; set-up: species or system Bacteria; outline: as §1
[7] = Inhibition of bacterial New Delhi metallo-beta-lactamase 1 (unknown origin) assessed as substrate hydrolysis using meropenem as substrate by UV-visible spectrometry analysis; set-up: species or system Bacteria; outline: as §1
Bacteria [8] = assay: Inhibition of bacterial Metallo-beta-lactamase IMP-1 (unknown origin) assessed as substrate hydrolysis at 100 uM using meropenem as substrate by UV-visible spectrometry analysis; outline: as §1
Bacteria [9] = assay: Inhibition of bacterial New Delhi metallo-beta-lactamase 1 (unknown origin) assessed as substrate hydrolysis at 100 uM using meropenem as substrate by UV-visible spectrometry analysis; outline: as §1
Bacteria [10] = assay: Inhibition of bacterial Metallo-beta-lactamase VIM-2 (unknown origin) assessed as substrate hydrolysis at 100 uM using meropenem as substrate by UV-visible spectrometry analysis; outline: as §1

For `S=c1[nH]nc(-c2ccccc2)n1CCSc1ccccc1`, which Ki [1] is on record?
Its Ki is 3350 nM.

What about the MIC (Klebsiella pneumoniae [2]) of the same compound?
Its MIC is 1 µg/mL.

What about the Ki [3] of the same compound?
The Ki was 540 nM.

And the MIC (Klebsiella pneumoniae [4])?
Its MIC is 1 µg/mL.

And the Ki [5]?
Its Ki is 1260 nM.

And the Ki [6]?
The Ki was 1570 nM.

What about the Ki [7] of the same compound?
The Ki was 11000 nM.

Which results are given for `Fc1ccc(CSCCn2c(-c3ccccc3)n[nH]c2=S)c(F)c1`?
Ki [1]: 8670 nM; MIC (Klebsiella pneumoniae [2]): 2 µg/mL; Ki [3]: 1180 nM; MIC (Klebsiella pneumoniae [4]): 1 µg/mL; Ki [5]: 1330 nM; Ki [6]: 940 nM; Ki [7]: 12000 nM

What does the source list for `O=[N+]([O-])c1ccccc1CSCCn1c(-c2ccccc2)n[nH]c1=S`?
inhibition (Bacteria [8]): 72%; Ki [1]: 19000 nM; MIC (Klebsiella pneumoniae [2]): 2 µg/mL; Ki [3]: 560 nM; MIC (Klebsiella pneumoniae [4]): 1 µg/mL; Ki [5]: 480 nM; Ki [6]: 570 nM; Ki [7]: 13200 nM

With `S=c1[nH]nc(-c2ccccc2)n1CCSCCc1ccccc1` as the compound, how does the Ki [1] read?
The Ki was 17700 nM.

And the MIC (Klebsiella pneumoniae [2])?
Its MIC is 2 µg/mL.

What about the Ki [3] of the same compound?
Its Ki is 430 nM.

And the MIC (Klebsiella pneumoniae [4])?
The MIC was 1 µg/mL.

What about the Ki [5] of the same compound?
Its Ki is 460 nM.

And the Ki [6]?
Its Ki is 1760 nM.

What about the Ki [7] of the same compound?
The Ki was 21100 nM.

Which inhibition (Bacteria [8]) does the source give for `COc1ccc(O)c(-c2n[nH]c(=S)n2CCSCc2ccccc2)c1` here?
Its inhibition is 63%.

What about the MIC (Klebsiella pneumoniae [2]) of the same compound?
The MIC was 2 µg/mL.

And the inhibition (Bacteria [9])?
Its inhibition is 46%.

What about the Ki [3] of the same compound?
Its Ki is 600 nM.

And the MIC (Klebsiella pneumoniae [4])?
The MIC was 2 µg/mL.

And the Ki [5]?
Its Ki is 180 nM.

And the Ki [6]?
Its Ki is 1650 nM.

For `O=[N+]([O-])c1ccc(CSCCn2c(-c3ccccc3)n[nH]c2=S)cc1`, which Ki [1] is on record?
The Ki was 3630 nM.

What about the MIC (Klebsiella pneumoniae [2]) of the same compound?
Its MIC is 2 µg/mL.

And the Ki [3]?
The Ki was 880 nM.

What about the MIC (Klebsiella pneumoniae [4]) of the same compound?
Its MIC is 1 µg/mL.

And the Ki [5]?
Its Ki is 430 nM.

And the Ki [6]?
Its Ki is 1290 nM.

What about the Ki [7] of the same compound?
The Ki was 11100 nM.

For `S=c1[nH]nc(-c2ccccc2)n1CCSc1cccc2ccccc12`, which inhibition (Bacteria [8]) is on record?
The inhibition was less than 30%.

And the MIC (Klebsiella pneumoniae [2])?
Its MIC is 8 µg/mL.

And the inhibition (Bacteria [9])?
The inhibition was less than 30%.

What about the Ki [3] of the same compound?
Its Ki is 250 nM.

What about the MIC (Klebsiella pneumoniae [4]) of the same compound?
Its MIC is 16 µg/mL.

And the Ki [5]?
Its Ki is 480 nM.

And the Ki [6]?
Its Ki is 1000 nM.

Which inhibition (Bacteria [8]) does the source give for `O=C(O)C(SCCn1c(-c2ccccc2)n[nH]c1=S)c1ccccc1` (stereo unspecified) here?
The inhibition was 30%.

And the MIC (Klebsiella pneumoniae [2])?
Its MIC is 4 µg/mL.

And the inhibition (Bacteria [9])?
Its inhibition is 40%.

And the Ki [3]?
Its Ki is 210 nM.

And the MIC (Klebsiella pneumoniae [4])?
Its MIC is 2 µg/mL.

And the Ki [5]?
The Ki was 1650 nM.

What about the Ki [6] of the same compound?
Its Ki is 190 nM.

For `Cc1nnc(SCCn2c(-c3ccccc3)n[nH]c2=S)s1`, which inhibition (Bacteria [8]) is on record?
Its inhibition is less than 30%.

And the MIC (Klebsiella pneumoniae [2])?
Its MIC is 2 µg/mL.

And the inhibition (Bacteria [9])?
Its inhibition is less than 30%.

And the Ki [3]?
The Ki was 2950 nM.

And the MIC (Klebsiella pneumoniae [4])?
Its MIC is 2 µg/mL.

What about the Ki [5] of the same compound?
Its Ki is 2170 nM.

And the inhibition (Bacteria [10])?
The inhibition was 56%.

Which Ki [1] does the source give for `Nc1ccccc1SCCn1c(-c2ccccc2)n[nH]c1=S` here?
The Ki was 22200 nM.

And the MIC (Klebsiella pneumoniae [2])?
The MIC was 4 µg/mL.

And the Ki [3]?
Its Ki is 410 nM.

And the MIC (Klebsiella pneumoniae [4])?
The MIC was 2 µg/mL.

What about the Ki [5] of the same compound?
The Ki was 470 nM.

What about the Ki [6] of the same compound?
The Ki was 1150 nM.

And the Ki [7]?
Its Ki is 16300 nM.

With `O=C(O)CCSCCn1c(-c2ccccc2)n[nH]c1=S` as the compound, how does the inhibition (Bacteria [8]) read?
The inhibition was 67%.

And the MIC (Klebsiella pneumoniae [2])?
Its MIC is 2 µg/mL.

What about the inhibition (Bacteria [9]) of the same compound?
Its inhibition is 59%.

And the Ki [3]?
The Ki was 1980 nM.

What about the MIC (Klebsiella pneumoniae [4]) of the same compound?
Its MIC is 1 µg/mL.

And the Ki [5]?
The Ki was 1990 nM.

What about the Ki [6] of the same compound?
Its Ki is 1910 nM.

Which inhibition (Bacteria [8]) does the source give for `O=C(O)CSCCn1c(-c2ccccc2)n[nH]c1=S` here?
The inhibition was less than 30%.

What about the MIC (Klebsiella pneumoniae [2]) of the same compound?
The MIC was 2 µg/mL.

And the inhibition (Bacteria [9])?
Its inhibition is 40%.

And the Ki [3]?
Its Ki is 710 nM.

What about the MIC (Klebsiella pneumoniae [4]) of the same compound?
The MIC was 4 µg/mL.

What about the Ki [5] of the same compound?
Its Ki is 2360 nM.

And the Ki [6]?
The Ki was 810 nM.

Which results are given for `S=c1[nH]nc(-c2ccccc2-c2ccccc2)n1CCSCc1ccccc1`?
inhibition (Bacteria [8]): 35%; inhibition (Bacteria [9]): < 30%; inhibition (Bacteria [10]): < 30%

For `S=c1[nH]nc(-c2ccccc2)n1CCCSc1ccccc1`, which inhibition (Bacteria [8]) is on record?
Its inhibition is 46%.

And the MIC (Klebsiella pneumoniae [2])?
The MIC was 2 µg/mL.

What about the inhibition (Bacteria [9]) of the same compound?
The inhibition was 42%.

What about the Ki [3] of the same compound?
Its Ki is 4850 nM.

What about the MIC (Klebsiella pneumoniae [4]) of the same compound?
The MIC was 1 µg/mL.

And the Ki [5]?
The Ki was 2980 nM.

What about the Ki [6] of the same compound?
Its Ki is 1350 nM.

For `S=c1[nH]nc(-c2ccccc2)n1CCOCc1ccccc1`, which inhibition (Bacteria [8]) is on record?
Its inhibition is 42%.

And the MIC (Klebsiella pneumoniae [2])?
The MIC was 4 µg/mL.

What about the inhibition (Bacteria [9]) of the same compound?
The inhibition was 33%.

And the Ki [3]?
The Ki was 2060 nM.

And the MIC (Klebsiella pneumoniae [4])?
The MIC was 2 µg/mL.

What about the Ki [5] of the same compound?
The Ki was 1020 nM.

What about the Ki [6] of the same compound?
Its Ki is 3160 nM.

What does the source list for `S=c1[nH]nc(-c2ccc(OCc3ccccc3)cc2)n1CCSCc1ccccc1`?
inhibition (Bacteria [8]): 60%; inhibition (Bacteria [9]): < 30%; Ki [3]: 1040 nM; Ki [5]: 2240 nM; inhibition (Bacteria [10]): < 30%

What does the source list for `O=C(O)C(CSCCn1c(-c2cccc(-c3ccccc3)c2)n[nH]c1=S)c1ccccc1` (stereo unspecified)?
inhibition (Bacteria [8]): 56%; MIC (Klebsiella pneumoniae [2]): 4 µg/mL; Ki [3]: 210 nM; MIC (Klebsiella pneumoniae [4]): 2 µg/mL; Ki [5]: 1390 nM; Ki [6]: 370 nM; Ki [7]: 20300 nM

Which Ki [1] does the source give for `Fc1ccc(CSCCn2c(-c3ccccc3)n[nH]c2=S)cc1` here?
The Ki was 9660 nM.

And the MIC (Klebsiella pneumoniae [2])?
Its MIC is 8 µg/mL.

And the Ki [3]?
Its Ki is 1110 nM.

What about the MIC (Klebsiella pneumoniae [4]) of the same compound?
Its MIC is 2 µg/mL.

What about the Ki [5] of the same compound?
The Ki was 2220 nM.

And the Ki [6]?
Its Ki is 830 nM.

And the Ki [7]?
The Ki was 15100 nM.
